Assay results from different studies.

CCn1c(=O)c(-c2cc(NC(=O)Nc3ccccc3)c(F)cc2Br)cc2cnc(NC)cc21  Tmax (male mouse; plasma; oral; 15 mg/kg; single dose): 60 min
OCc1ccc(-c2nn(Cc3ccccc3)c3ccccc23)o1  Tmax (male CD-1 mouse; plasma; oral; 10 mg/kg): 15 min
COCC(=O)N1CCc2[nH]c3c(Cl)c(Cl)ccc3c2[C@@H]1C  Tmax (C57BL/6 mouse; blood; intravenous; 1 mg/kg): 5 min
Cc1[nH]c(C)c(S(=O)(=O)Nc2ccc(C(F)(F)F)c(Cl)c2)c1C(=O)N1CCC(F)(F)C1  Tmax (male CD-1 mouse; brain; intraperitoneal; 40 mg/kg): 60 min
CN(C)C(=O)c1cc2cnc(Nc3ccc(-c4ccc5c(=O)cc(N6CCOCC6)oc5c4)cc3)nc2n1C1CCCC1  Tmax (BALB/c mouse; plasma; oral; 20 mg/kg): 24 min
Cc1ccc(N(c2ccc(NC(=O)CN(C)c3ccccc3N3CCCC3=O)cc2)C(C)C)cc1  Tmax (male CD-1 mouse; plasma; oral; 20 mg/kg): 40.2 min
NCc1ccc(-c2nn(Cc3ccncc3)c3ccccc23)o1  Tmax (male CD-1 mouse; plasma; oral; 10 mg/kg): 30 min
COc1cc(C2C3=C(COC3=O)N(CCO)c3cc4c(cc32)CCC4)cc(OC)c1OC (centres unmarked)  Tmax (female C57BL/6 mouse; plasma; intraperitoneal; 50 mg/kg): 60 min
NCc1ccc(-c2nn(Cc3ccccc3)c3ccccc23)o1  Tmax (male CD-1 mouse; plasma; intraperitoneal; 30 mg/kg): 30 min
Cc1nc2ccc(OCc3ccc(C(F)(F)F)cc3)cc2[nH]1  Tmax (male BALB/c mouse; plasma; oral; 10 mg/kg): 15 min
COC1=CC(c2ccc[nH]2)=N/C1=C\c1cc(Cc2ccc(OC(F)(F)F)cc2)c(C)[nH]1.Cl  Tmax (male CD-1 mouse; liver; oral; 40 mg/kg; single dose): 1440 min
NCc1cc2c(cc1F)C(=O)N(C1CCC(=O)NC1=O)C2 (centres unmarked)  Tmax (male CD-1 mouse; plasma; oral; 10 mg/kg): 48 min
Cc1ccc(OCC(=O)N[C@@H](Cc2c[nH]c3ccccc23)C(=O)OC(C)C)cc1  Tmax (male Sprague-Dawley mouse; plasma; intravenous; 10 mg/kg): 48 min
COC1=CC(c2ccc[nH]2)=N/C1=C\c1[nH]c(Cc2ccc(OC(F)(F)F)cc2)cc1Cc1ccc(OC(F)(F)F)cc1  Tmax (male CD-1 mouse; plasma; oral; 40 mg/kg; single dose): 240 min
